Measurements from paper PMC8144927 (Virology, 2021).

Biological target: angiotensin-converting enzyme 2 (ACE2) (Homo sapiens, UniProt Q9BYF1)
Experiment: SPR
Type: binding
Procedure, shortened: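 Nitrilotriacetic acid (NTA) sensor chip surface primed and charged with Ni2+ by sequential injection of 200 mM imidazole and 40 mM NiCl2. His6-tagged ACE2 protein at 20 μg/mL captured on the chip, with test compound as analyte. Supporting ACE2h cell membrane chromatography: 10.0 mm × 2.0 mm column, 37 °C, 0.2 mL/min, 2 mM phosphate-buffered saline (pH 7.4), detection at 284 nm.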

angiotensin-converting enzyme 2 (ACE2), sequence (Q9BYF1 18-805): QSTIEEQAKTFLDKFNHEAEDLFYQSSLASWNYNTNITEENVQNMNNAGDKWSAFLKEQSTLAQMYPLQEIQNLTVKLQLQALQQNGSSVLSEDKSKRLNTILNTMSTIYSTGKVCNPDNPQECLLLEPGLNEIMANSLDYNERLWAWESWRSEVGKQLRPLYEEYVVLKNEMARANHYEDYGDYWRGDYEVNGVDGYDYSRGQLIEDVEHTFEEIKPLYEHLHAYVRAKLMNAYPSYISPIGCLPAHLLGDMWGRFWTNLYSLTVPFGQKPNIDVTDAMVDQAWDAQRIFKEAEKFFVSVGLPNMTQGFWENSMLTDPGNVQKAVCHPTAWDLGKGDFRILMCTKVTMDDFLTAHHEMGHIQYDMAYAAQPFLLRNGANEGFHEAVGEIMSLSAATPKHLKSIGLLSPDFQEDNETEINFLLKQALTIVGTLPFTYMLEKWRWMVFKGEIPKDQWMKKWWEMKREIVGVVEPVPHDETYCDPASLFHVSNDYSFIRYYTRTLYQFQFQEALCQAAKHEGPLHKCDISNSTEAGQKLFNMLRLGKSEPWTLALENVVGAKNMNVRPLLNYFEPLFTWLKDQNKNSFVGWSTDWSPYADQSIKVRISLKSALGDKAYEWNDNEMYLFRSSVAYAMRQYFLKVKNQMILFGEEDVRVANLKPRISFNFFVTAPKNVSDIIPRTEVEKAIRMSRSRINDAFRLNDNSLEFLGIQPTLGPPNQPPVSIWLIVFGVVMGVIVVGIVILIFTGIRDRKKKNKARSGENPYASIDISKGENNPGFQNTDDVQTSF

## CN1CCCC(n2nc(Cc3ccc(Cl)cc3)c3ccccc3c2=O)CC1 (stereo not shown) [azelastine]
  Kd: 258 nM
